The record followed here is paper PMC11661184 (bioRxiv, 2024).

One test has as its target CaM12 (Homo sapiens, UniProt P0DP23). In words: Isothermal titration calorimetry, CaM12. In kind it is binding. As to conditions: ITC, 2 mM Ca2+. A digest of the protocol: (§1)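 The ITC cell held 15 µM CaM variant and the syringe 810 µM hTRPA1¹⁰⁸⁹⁻¹¹¹⁹ peptide. Both were buffer-matched in storage buffer (50 mM Tris pH 8.0, 150 mM NaCl, 2 mM CaCl₂, 0.1 mM PMSF). There were 35 injections spaced 240 s apart, with stirring at 290 RPM. Data were fitted to a one-site model.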

Another test deals with WT CaM (Homo sapiens, UniProt P0DP23). In words: Isothermal titration calorimetry, WT CaM. The format is binding. The settings on record: ITC, 2 mM Ca2+. The essentials: as §1
The subject of another test is CaM (Calmodulin-agarose). Kind of test: CaM-agarose pulldown of TRPA1 constructs. The format is binding. The essentials: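 HEK293T cells were transfected with tagged TRPA1 constructs and lysed after 16-24 h in Tris pH 8.0 buffer containing 5 mM DDM and 500 µM EGTA. Free Ca²⁺ was set with CaCl₂, calculated from EGTA constants. 100 µg lysate was incubated with CaM-agarose for 1 h at 4 °C, washed, then eluted with 5 mM EGTA. Detection was by anti-FLAG or anti-MBP immunoblot, with tubulin input control. Enrichment is relative to the maximum within each replicate.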

A further test concerns 15N-labeled WT CaM. In words: 15N-1H HSQC NMR, WT CaM. In kind it is binding, human. As to conditions: 1:1 molar ratio, 25 °C, 700 MHz.
The test system of the next test is 15N-labeled CaM12. In words: 15N-1H HSQC NMR, CaM12. The format is binding, human. As to conditions: 1:1 molar ratio, 25 °C, 700 MHz.
The target of test [1] is 3xFLAG-TurboID-CaM C-lobe (human). Kind of test: proximity labelling.
A further test concerns hTRPA1^Δ1109–1119. Kind of test: TEVC block of residual current, hTRPA1^Δ1109–1119. In kind it is cell-based, human. As to conditions: 10 µM A-967079.
The test system of a further test is TurboID-CaM C-lobe. In words: Proximity biotinylation in HEK293T cells. The settings on record: 50 µM biotin 15 min, basal Ca2+; n=4. The format is cell-based, human. A digest of the protocol:
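HEK293T cells co-expressed 3xFLAG-TurboID or 3xFLAG-TurboID-CaM C-lobe with 3xFLAG-hTRPA1 variants. About 48 h post-transfection, 50 uM biotin was added to the culture medium. After 15 min, cells were lysed and proteins captured on anti-FLAG resin (1 h, 4 °C), then eluted with 125 µg/ml 3xFLAG peptide. Biotinylated proteins were detected with HRP-streptavidin (1:50,000).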

Another test concerns V5-tagged WT CaM. In words: Immunofluorescence co-localization with V5-WT CaM in Neuro2A cells. The settings on record: for Co-localization with WT CaM (deconvolved IF images): resting Neuro2A cells, Airyscan. In kind it is cell-based, human. The essentials: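 Neuro2A cells were grown in DMEM with 10% FBS, transfected, then placed on poly-L-lysine coverslips for 16-20 h. Cells were fixed in 4% PFA, permeabilised with 0.1% Triton and blocked in 4% BSA. Staining used anti-V5 (1:500), Alexa488 anti-mouse (1:700) and Cy3 anti-FLAG (1:500), each for 45 min at RT. Airyscan images (63x oil) were deconvolved. Per-cell pixel-intensity Pearson's R used thresholds from mono-stained samples. Mean ± SD; two-tailed t-test.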

For test [2], the system named is hTRPA1 expressed in Xenopus laevis oocytes. Kind of test: Two-electrode voltage clamp, Ca2+ potentiation and desensitization. In kind it is cell-based, human. As to conditions: for Potentiation by extracellular Ca2+ / Slowing of potentiation versus WT hTRPA1 / Slowing of desensitization versus WT hTRPA1: 1.8 mM Ca2+; for Potentiation by extracellular Ca2+: comparable peak current amplitudes; for Desensitization time constant / Potentiation time constant: 1.8 mM extracellular Ca2+, n=10 oocytes.

Test [3] concerns hTRPA1 channel activity in HEK293T cells. Kind of test: Ratiometric Ca2+ imaging of TRPA1 variant activity. The settings on record: baseline, 10 µM or 100 µM AITC; n=4. In kind it is cell-based, human. The essentials: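 HEK293T cells (DMEM, 10% calf serum) were transiently transfected. At 16-24 h they were replated on poly-L-lysine glass, with parallel anti-FLAG immunoblot to check expression. One hour later cells were loaded with 10 µg/mL Fura-2 AM and 0.025% Pluronic F-127 in Ringer's for 1 h at RT. […] At least 90 cells per condition per experiment were analysed, with untransfected background subtracted. Mean ± SEM; two-tailed t-test.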

Test [4] has as its system hTRPA1 expressed in Xenopus laevis oocytes. The format is cell-based, human.

Entries after “also recorded” stand apart in the source; their conditions may differ.

In the case of “hTRPA1^1089–1119: hTRPA1 distal C-terminus peptide, residues 1089–1119, bacterially purified and liberated from MBP (DRFKKEQMEQRNSRWNTVLRAVKAKTHHLEP)”, the “Number of binding events observed” value in the test with CaM12 and in the test with WT CaM was “single binding event” throughout. In addition, in the test on CaM (Calmodulin-agarose) (MBP-tagged, expressed in HEK293T, absence or presence of Ca2+), the “CaM binding of MBP-tagged C-terminal peptides” value is recorded as “bound CaM in a Ca^2+-dependent manner”. Besides, the “Chemical shift perturbations (CSPs)” value with 15N-labeled WT CaM was “observed predominantly in the C-lobe”; in the test on 15N-labeled CaM12, “observed predominantly in the C-lobe; also recorded: more CSPs in the C-lobe than WT CaM”.

“3xFLAG-WT hTRPA1 (wild type human TRPA1) (from UniProt O75762 1-1119) (natural protein)” came in with a percent increase in biotinylation with TurboID-CaM C-lobe against free TurboID in test [1] of 40%.

Take `CCC(=N\O)/C(C)=C/c1ccc(F)cc1` [A-967079]: in the test on hTRPA1^Δ1109–1119, the “Inhibition of residual activity” value was “inhibited”.

B1: WT hTRPA1: wild type human TRPA1 channel (protein)
chain: MKRSLRKMWRPGEKKEPQGVVYEDVPDDTEDFKESLKVVFEGSAYGLQNFNKQKKLKRCDDMDTFFLHYAAAEGQIELMEKITRDSSLEVLHEMDDYGNTPLHCAVEKNQIESVKFLLSRGANPNLRNFNMMAPLHIAVQGMNNEVMKVLLEHRTIDVNLEGENGNTAVIIACTTNNSEALQILLKKGAKPCKSNKWGCFPIHQAAFSGSKECMEIILRFGEEHGYSRQLHINFMNNGKATPLHLAVQNGDLEMIKMCLDNGAQIDPVEKGRCTAIHFAATQGATEIVKLMISSYSGSVDIVNTTDGCHETMLHRASLFDHHELADYLISVGADINKIDSEGRSPLILATASASWNIVNLLLSKGAQVDIKDNFGRNFLHLTVQQPYGLKNLRPEFMQMQQIKELVMDEDNDGCTPLHYACRQGGPGSVNNLLGFNVSIHSKSKDKKSPLHFAASYGRINTCQRLLQDISDTRLLNEGDLHGMTPLHLAAKNGHDKVVQLLLKKGALFLSDHNGWTALHHASMGGYTQTMKVILDTNLKCTDRLDEDGNTALHFAAREGHAKAVALLLSHNADIVLNKQQASFLHLALHNKRKEVVLTIIRSKRWDECLKIFSHNSPGNKCPITEMIEYLPECMKVLLDFCMLHSTEDKSCRDYYIEYNFKYLQCPLEFTKKTPTQDVIYEPLTALNAMVQNNRIELLNHPVCKEYLLMKWLAYGFRAHMMNLGSYCLGLIPMTILVVNIKPGMAFNSTGIINETSDHSEILDTTNSYLIKTCMILVFLSSIFGYCKEAGQIFQQKRNYFMDISNVLEWIIYTTGIIFVLPLFVEIPAHLQWQCGAIAVYFYWMNFLLYLQRFENCGIFIVMLEVILKTLLRSTVVFIFLLLAFGLSFYILLNLQDPFSSPLLSIIQTFSMMLGDINYRESFLEPYLRNELAHPVLSFAQLVSFTIFVPIVLMNLLIGLAVGDIAEVQKHASLKRIAMQVELHTSLEKKLPLWFLRKVDQKSTIVYPNKPRSGGMLFHIFCFLFCTGEIRQEIPNADKSLEMEILKQKYRLKDLTFLLEKQHELIKLIIQKMEIISETEDDDSHCSFQDRFKKEQMEQRNSRWNTVLRAVKAKTHHLEP
B1: in the test on TurboID-CaM C-lobe, the “Increase in TRPA1 biotinylation with TurboID-CaM C-lobe versus TurboID” value is reported as “approximately 40%”. Further, the “Co-localization with WT CaM (deconvolved IF images)” value in the test with V5-tagged WT CaM is reported as “pronounced co-localization”. Moreover, the “CaM binding (CaM-agarose enrichment)” value in the test with CaM (Calmodulin-agarose) (0.1 µM Ca2+ (resting cytosolic), HEK293T lysate, immunoblot, n=11) was “robust interaction”; with CaM (Calmodulin-agarose) (absence of Ca2+ (0 µM), HEK293T lysate, immunoblot) it was “failed to bind CaM”; in the test with CaM (Calmodulin-agarose) (intermediate (500 µM) and extracellular (2 mM) Ca2+, n=11) it was “stepwise decrease in binding”. Further, in test [2] (250 µM AITC, 125 µM niflumic acid, n=9), the “Desensitization with 10 mM versus 1.8 mM extracellular Ca2+” value is given as “desensitize faster”. Besides, the “Potentiation by extracellular Ca2+” value in [2] (250 µM AITC) was “rapid potentiation”. The Desensitization time constant was found to be 12.5 s in test [2] (+80 mV, 250 µM AITC) and 11.9 s in test [2] (−80 mV, 250 µM AITC). Besides, the Potentiation time constant in test [2] (+80 mV, 250 µM AITC) is 2.2 s; in [2] (−80 mV, 250 µM AITC), 2.7 s. Moreover, the “Desensitization after extracellular Ca2+ addition” value in test [2] (within 25 seconds of 1.8 mM Ca2+) is recorded as “nearly complete desensitization”.

B2: hTRPA1^Δ1109–1119: hTRPA1 truncation lacking only the terminal 11 amino acids (protein)
chain: MKRSLRKMWRPGEKKEPQGVVYEDVPDDTEDFKESLKVVFEGSAYGLQNFNKQKKLKRCDDMDTFFLHYAAAEGQIELMEKITRDSSLEVLHEMDDYGNTPLHCAVEKNQIESVKFLLSRGANPNLRNFNMMAPLHIAVQGMNNEVMKVLLEHRTIDVNLEGENGNTAVIIACTTNNSEALQILLKKGAKPCKSNKWGCFPIHQAAFSGSKECMEIILRFGEEHGYSRQLHINFMNNGKATPLHLAVQNGDLEMIKMCLDNGAQIDPVEKGRCTAIHFAATQGATEIVKLMISSYSGSVDIVNTTDGCHETMLHRASLFDHHELADYLISVGADINKIDSEGRSPLILATASASWNIVNLLLSKGAQVDIKDNFGRNFLHLTVQQPYGLKNLRPEFMQMQQIKELVMDEDNDGCTPLHYACRQGGPGSVNNLLGFNVSIHSKSKDKKSPLHFAASYGRINTCQRLLQDISDTRLLNEGDLHGMTPLHLAAKNGHDKVVQLLLKKGALFLSDHNGWTALHHASMGGYTQTMKVILDTNLKCTDRLDEDGNTALHFAAREGHAKAVALLLSHNADIVLNKQQASFLHLALHNKRKEVVLTIIRSKRWDECLKIFSHNSPGNKCPITEMIEYLPECMKVLLDFCMLHSTEDKSCRDYYIEYNFKYLQCPLEFTKKTPTQDVIYEPLTALNAMVQNNRIELLNHPVCKEYLLMKWLAYGFRAHMMNLGSYCLGLIPMTILVVNIKPGMAFNSTGIINETSDHSEILDTTNSYLIKTCMILVFLSSIFGYCKEAGQIFQQKRNYFMDISNVLEWIIYTTGIIFVLPLFVEIPAHLQWQCGAIAVYFYWMNFLLYLQRFENCGIFIVMLEVILKTLLRSTVVFIFLLLAFGLSFYILLNLQDPFSSPLLSIIQTFSMMLGDINYRESFLEPYLRNELAHPVLSFAQLVSFTIFVPIVLMNLLIGLAVGDIAEVQKHASLKRIAMQVELHTSLEKKLPLWFLRKVDQKSTIVYPNKPRSGGMLFHIFCFLFCTGEIRQEIPNADKSLEMEILKQKYRLKDLTFLLEKQHELIKLIIQKMEIISETEDDDSHCSFQDRFKKEQMEQRNSRWNTVLR
Regarding B2, the “TRPA1 biotinylation with TurboID-CaM C-lobe” value in the test with TurboID-CaM C-lobe is “reduced biotinylation”. Moreover, in the test with V5-tagged WT CaM, the “Co-localization with WT CaM (deconvolved IF images)” value was “greatly reduced co-localization”. Further, the “Pearson's correlation coefficient (R) of CaM:TRPA1 co-localization” value in the test on V5-tagged WT CaM (Δ1109–1119 compared to WT, n=41 or 40 cells, ***p=0.0002) is reported as “significant reduction in the CaM:TRPA1 co-localization”. In the test on CaM (Calmodulin-agarose) (basal Ca2+, n=3 independent experiments), the “CaM binding at basal Ca2+ concentration” value is “failed to bind CaM”. For the same molecule, in [2] (250 µM AITC), the “Potentiation by extracellular Ca2+” value was “rapid potentiation”. The “Residual activity after extracellular Ca2+ (of initial activity)” value in [2] (5 minutes after 1.8 mM extracellular Ca2+, n=10 or 12 oocytes) was 20–30%. For the same molecule, the “Increase in translocated charge versus WT hTRPA1” value in test [2] (+80 mV) was 5 fold; in test [2] (−80 mV), “large, albeit nonsignificant increase”. Further, the “Slowing of potentiation versus WT hTRPA1” value in test [2] (+80 mV) is ~ 1.8 fold; in test [2] (−80 mV) it was ~ 3 fold. The “Slowing of desensitization versus WT hTRPA1” value is given as 16 fold in test [2] (+80 mV, n=10 or 12 oocytes) and 10 fold in [2] (−80 mV, n=10 or 12 oocytes). In test [3], the “Basal and agonist-evoked channel activity compared to WT hTRPA1” value was “increased basal and agonist-evoked activity”. The “AITC sensitivity versus WT hTRPA1” value in [4] (Ca2+-free) was “slightly reduced AITC sensitivities”. Further, in test [4] (absence of Ca2+, activation and closing at +80 mV, n=8), the “Gating kinetics and peak current amplitudes” value is given as “not significantly different from WT hTRPA1”.
